This passage reports GI50 and Activity results from ChEMBL document CHEMBL1156913, “Design and synthesis of anti-breast cancer agents from 4-piperazinylquinoline: a hybrid pharmacophore approach” (Bioorg Med Chem, 2010).

One data set concerns MDA-MB-468. As to the kind of experiment: Cytotoxicity against human MDA-MB-468 cells after 48 hrs by SRB assay. As to conditions: MDA-MB-468, 48 h. The data set is classed as functional. Put shortly: (§1)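 5000–10,000 cells/well preincubated 24 h at 37 °C, 5% CO2, with TCA-fixed time-zero wells. Fivefold serial dilutions (100 to 0.0064 µM) and a DMSO-matched medium control, exposed 48 h. Fixed in 10% TCA for 60 min at 4 °C, stained with 0.4% SRB in 1% acetic acid, solubilized in 10 mM Tris base, read at 515–564 nm. GI50 from variable-slope sigmoidal fits; triplicates, at least two independent experiments.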
For orientation: In SRB staining, fixed cells bind dye roughly in proportion to their protein.

Data set [1] has as its system MCF7. Nature of the data set: Cytotoxicity against human MCF7 cells after 48 hrs by SRB assay. The data set is classed as functional. As to conditions: MCF7, 48 h. An outline of the steps: as §1
Data set [2] in a line: Cytotoxicity against human 184B5 cells after 48 hrs by SRB assay. Type of data set: cell-based. An outline of the steps: as §1
The nature of data set [3]: Cytotoxicity against human MCF10A cells after 48 hrs by SRB assay. Type of data set: cell-based, MCF-10A. Put shortly:
as §1

The test system of data set [4] is MCF7. As to the kind of experiment: Induction of apoptosis in human MCF7 cells assessed as cell death at 40 uM after 24 hrs. The data set is classed as functional. An outline of the steps: (§2)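 MCF7 cells grown in RPMI 1640 with 10% FBS and 2 mM L-glutamine at 37 °C, 5% CO2. Treated 24 h, with DMSO-only medium as negative control. 2.0 × 10⁶ cells harvested, fixed in ice-cold 70% ethanol at −20 °C, and stained 30 min at 37 °C with PI mix (100 µg/mL PI, RNase A, 0.3% NP-40, 0.1% sodium citrate). DNA content read by flow cytometry; apoptotic fraction taken from DNA histograms.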

In data set [5] the test system is MCF7. Nature of the data set: Induction of apoptosis in human MCF7 cells assessed as cell death at 20 uM after 24 hrs. The data set is classed as functional. An outline of the steps: as §2
The test system of the next data set is MCF-10A. As to the kind of experiment: Cell cycle arrest in human MCF10A cells assessed as decrease in at S phase at 20 uM by flow cytometry. The data set is classed as functional, cell-based. Put shortly:
(§3)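 MCF7 (RPMI 1640, 10% FBS, 2 mM L-glutamine) or MCF10A (mammary epithelial basal medium plus MEGM supplements) treated 24 h at 20 or 40 µM with DMSO vehicle controls. 2.0 × 10^6 cells fixed in ice-cold 70% ethanol at -20 °C, then stained 30 min at 37 °C with 100 µg/mL PI, RNase A, 0.3% NP-40 and 0.1% sodium citrate. Phase fractions taken from DNA-content histograms.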
In general terms: A flow cytometer gives signals particle by particle.

Data set [6] deals with MCF7. As to the kind of experiment: Cell cycle arrest in human MCF7 cells assessed as accumulation at G1/G0 phase at 20 uM by flow cytometry. Type of data set: functional. An outline of the steps: as §3
Data set [7] has as its system MCF7. As to the kind of experiment: Cell cycle arrest in human MCF7 cells assessed as accumulation at G1/G0 phase at 40 uM by flow cytometry. The data set is classed as functional. Put shortly:
as §3

Data set [8] has as its system MCF7. Nature of the data set: Cell cycle arrest in human MCF7 cells assessed as accumulation at S phase at 20 uM by flow cytometry. The data set is classed as functional. An outline of the steps:
as §3

For data set [9], the system named is MCF7. Nature of the data set: Cell cycle arrest in human MCF7 cells assessed as accumulation at S phase at 40 uM by flow cytometry. Type of data set: functional. An outline of the steps:
as §3

Data set [10] relates to MCF7. Nature of the data set: Cell cycle arrest in human MCF7 cells assessed as accumulation at G2/M phase at 20 uM by flow cytometry. The data set is classed as functional. Put shortly: as §3
Data set [11] has as its system MCF7. As to the kind of experiment: Cell cycle arrest in human MCF7 cells assessed as accumulation at G2/M phase at 40 uM by flow cytometry. Type of data set: functional. An outline of the steps: as §3
The test system of data set [12] is MCF7. Nature of the data set: Induction of apoptosis in human MCF7 cells assessed as cell death. Type of data set: functional, cell-based.

Calls of active or inactive are those of the source. The calls are words filed in the database; no cut-off is given here.

As for `NC(=S)N/N=C1\C(=O)Nc2cc(Cl)ccc21`, the GI50 in the data set with MDA-MB-468 turned out to be 17.7 µM; in the data set with MCF7 [1], 17.2 µM. The GI50 at 48 h in data set [2] worked out at 40.8 µM; in data set [3] it was 48.5 µM.
In the same order, the values of `NC(=S)N/N=C1/C(=O)N(CN2CCN(c3ccnc4cc(Cl)ccc34)CC2)c2cc(Cl)ccc21` are 26.5 µM, 22.5 µM, 41.3 µM and 64.6 µM.
For `NC(=S)N/N=C1/C(=O)N(CN2CCN(c3ccnc4cc(C(F)(F)F)ccc34)CC2)c2ccccc21`, the GI50 with MDA-MB-468 is 10.3 µM; in the data set on MCF7 [1] it was 13.9 µM. In addition, the GI50 at 48 h in data set [2] turned out to be 20.2 µM; in data set [3], 22.6 µM.
`O=C1C(=O)N(CN2CCN(c3ccnc4cc(Cl)ccc34)CC2)c2cc(Cl)ccc21`: the GI50 stood at 36.6 µM in the data set on MDA-MB-468 and 26.1 µM with MCF7 [1]. Also, the values for the GI50 at 48 h in data set [2] and in [3] were 47.5 µM and 67.8 µM, respectively.
In the same order, the values of `O=C1C(=O)N(CN2CCN(c3ccnc4cc(C(F)(F)F)ccc34)CC2)c2cccc(Cl)c21` are 28.4 µM, 16.9 µM, 47.4 µM and 24 µM.
The like results for `O=C1C(=O)N(CN2CCN(c3ccnc4cc(C(F)(F)F)ccc34)CC2)c2cccc(Br)c21` were, in that order, 52.2 µM, 66.8 µM, 49.7 µM and 37.9 µM.
In the case of `NC(=S)N/N=C1/C(=O)N(CN2CCN(c3ccnc4cc(Cl)ccc34)CC2)c2ccccc21`, the GI50 amounted to 20.6 µM with MDA-MB-468 and 23 µM with MCF7 [1]. The figures for the GI50 at 48 h in data set [2] and in [3] were 28.8 µM and 27.7 µM, respectively.
In the same order, the values of `O=C1C(=O)N(CN2CCN(c3ccnc4cc(C(F)(F)F)ccc34)CC2)c2ccccc21` are 15.3 µM, 34 µM, 43.9 µM and 70 µM.
`O=C1C(=O)N(CN2CCN(c3ccnc4cc(Cl)ccc34)CC2)c2cccc(Br)c21`: the Activity worked out at 10% with MCF7 [4]; 6% with MCF7 [5]; 63% in the data set with MCF7 [6]; 64% in the data set on MCF7 [7]; 18% in the data set on MCF7 [8]; 14% with MCF7 [9]. The Activity is 14% in the data set with MCF7 [10], 12% with MCF7 [11] and “Dose-dependent effect” with MCF7 [12]. In addition, the outcome in the data set on MCF-10A was inactive. Further, the GI50 with MDA-MB-468 was 15.9 µM; in the data set on MCF7 [1], 15.1 µM. Further, the GI50 at 48 h in data set [2] worked out at 49 µM; in data set [3] it was 65.6 µM.
As to `NC(=S)N/N=C1/C(=O)N(CN2CCN(c3ccnc4cc(Cl)ccc34)CC2)c2cccc(Br)c21`, the GI50 in the data set on MDA-MB-468 is 40.4 µM; in the data set with MCF7 [1], 46.6 µM. Moreover, the GI50 at 48 h in [2] came out at 46.4 µM; in data set [3], 29.4 µM.
Take `CCN(CC)CCCC(C)Nc1ccnc2cc(Cl)ccc12` (stereo unspecified) [CHLOROQUINE]: the GI50 at 48 h was found to be 76.1 µM in data set [2] and 81.3 µM in data set [3].
As for `NC(=S)N/N=C1/C(=O)N(CN2CCN(c3ccnc4cc(C(F)(F)F)ccc34)CC2)c2cccc(Br)c21`, the GI50 turned out to be 30.4 µM with MDA-MB-468 and 50.6 µM in the data set with MCF7 [1]. Moreover, the GI50 at 48 h worked out at 26.4 µM in data set [2] and 30.6 µM in data set [3].
In the case of `O=C1C(=O)N(CN2CCN(c3ccnc4cc(C(F)(F)F)ccc34)CC2)c2cc(Br)ccc21`, the results for the GI50 with MDA-MB-468 and with MCF7 [1] were 24.8 µM and 28.1 µM, respectively. In addition, the GI50 at 48 h in data set [2] stood at 21.8 µM; in data set [3], 24.4 µM.
As for `NC(=S)N/N=C1/C(=O)N(CN2CCN(c3ccnc4cc(C(F)(F)F)ccc34)CC2)c2cc(Cl)ccc21`, the GI50 in the data set with MDA-MB-468 is 11 µM; in the data set on MCF7 [1], 24.6 µM. Also, the figures for the GI50 at 48 h in [2] and in data set [3] were 20.1 µM and 38.8 µM, respectively.
Consider `NC(=S)/N=N/c1c(O)[nH]c2ccccc12`, for which the GI50 was found to be 35.5 µM in the data set on MDA-MB-468 and 36.9 µM in the data set with MCF7 [1]. Moreover, the GI50 at 48 h was 60.4 µM in data set [2] and 88.8 µM in data set [3].
The like results for `O=C1C(=O)N(CN2CCN(c3ccnc4cc(Cl)ccc34)CC2)c2ccccc21` were, in that order, 37.9 µM, 48.3 µM, 71.7 µM and 45.9 µM.
For `O=C1C(=O)N(CN2CCN(c3ccnc4cc(Cl)ccc34)CC2)c2cccc(Cl)c21`, the GI50 in the data set on MDA-MB-468 turned out to be 37.8 µM; with MCF7 [1], 39.1 µM. Further, the figures for the GI50 at 48 h in data set [2] and in data set [3] were 77.7 µM and 25.6 µM, respectively.
On to `NC(=S)N/N=C1\C(=O)Nc2cc(Br)ccc21`, for which the GI50 in the data set with MDA-MB-468 amounted to 18.6 µM; in the data set with MCF7 [1], 17.9 µM. Further, the GI50 at 48 h in data set [2] turned out to be 34.9 µM; in [3], 32 µM.
With `NC(=S)N/N=C1/C(=O)N(CN2CCN(c3ccnc4cc(Cl)ccc34)CC2)c2cc(Br)ccc21`, the GI50 turned out to be 11.2 µM with MDA-MB-468 and 11.4 µM with MCF7 [1]. In addition, the results for the GI50 at 48 h in data set [2] and in [3] were 13.1 µM and 22.1 µM, respectively.
In the same order, the values of `NC(=S)N/N=C1\C(=O)Nc2cccc(Br)c21` are 21.2 µM, 14.8 µM, 22.6 µM and 21.4 µM.
Take `O=C1C(=O)N(CN2CCN(c3ccnc4cc(Cl)ccc34)CC2)c2cc(Br)ccc21`: the GI50 with MDA-MB-468 amounted to 35.8 µM; in the data set on MCF7 [1], 17.6 µM. Also, the figures for the GI50 at 48 h in data set [2] and in [3] were 33.2 µM and 17.9 µM, respectively.
The like results for `NC(=S)N/N=C1/C(=O)N(CN2CCN(c3ccnc4cc(C(F)(F)F)ccc34)CC2)c2cc(Br)ccc21` were, in that order, 39.6 µM, 35.5 µM, 21.4 µM and 26.9 µM.
In the case of `O=C1C(=O)N(CN2CCN(c3ccnc4cc(C(F)(F)F)ccc34)CC2)c2cc(Cl)ccc21`, the 50% growth inhibitory concentration (GI50) stood at 26.1 µM with MDA-MB-468 and 15.8 µM in the data set with MCF7 [1]. Further, the GI50 at 48 h came to 25.2 µM in data set [2] and 32.8 µM in [3].
In the same order, the values of `NC(=S)N/N=C1\C(=O)Nc2cccc(Cl)c21` are 24 µM, 30.2 µM, 25.9 µM and 28.7 µM.
In the same order, the values of `NC(=S)N/N=C1/C(=O)N(CN2CCN(c3ccnc4cc(Cl)ccc34)CC2)c2cccc(Cl)c21` are 57.6 µM, 57.5 µM, 20.7 µM and 19.8 µM.
Regarding `NC(=S)N/N=C1/C(=O)N(CN2CCN(c3ccnc4cc(C(F)(F)F)ccc34)CC2)c2cccc(Cl)c21`, the outcome in the data set on MCF7 [4] and with MCF7 [5] was Active. Moreover, in the data set with MCF-10A, the outcome was inactive. For the same compound, the GI50 in the data set with MDA-MB-468 is 23 µM; in the data set with MCF7 [1] it was 21.6 µM. Moreover, the values for the GI50 at 48 h in data set [2] and in data set [3] were 87.8 µM and 51.7 µM, respectively. The Activity in the data set with MCF7 [6] was found to be 64%; in the data set with MCF7 [7], 65%; in the data set with MCF7 [8] it was 17%; with MCF7 [9], 16%; in the data set with MCF7 [10], 12%; with MCF7 [11], 11%.

By GI50 is commonly meant the concentration that inhibits growth by half.
